ChEMBL document CHEMBL5331118, “Allosteric Inhibitors of Macrophage Migration Inhibitory Factor (MIF) Interfere with Apoptosis-Inducing Factor (AIF) Co-Localization to Prevent Parthanatos” (J Med Chem, 2023)
Active and inactive are the calls of the source. The rule behind the calls is not given here.

Tests used:
[1] = biological target: T1, Macrophage migration inhibitory factor (Homo sapiens) (UniProt P14174); test: Inhibition of recombinant C-terminal His-tagged human MIF tautomerase activity expressed in Escherichia coli BL21 assessed as residual activity at 10 uM using PP as substrate preincubated for 10 mins and followed by substrate addition and measured for 3 mins by microplate reader analysis relative to control; conditions: time 13.0 min
T1 sequence (whole entry): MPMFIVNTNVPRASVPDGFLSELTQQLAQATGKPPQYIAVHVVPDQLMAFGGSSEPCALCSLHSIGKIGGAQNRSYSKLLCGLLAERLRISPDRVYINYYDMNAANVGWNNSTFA

[2] = biological target: T1, Macrophage migration inhibitory factor (Homo sapiens); test: Reversible inhibition of recombinant human MIF tautomerase activity expressed in Escherichia coli BL21 assessed as recovery of enzyme activity at 25 uM using PP as substrate preincubated for 10 mins followed by substrate addition and measured after 20 mins by jump dilution method; conditions: time 30.0 min
HeLa [3] = test: (§1) Protection against MNNG-induced parthanatos in human HeLa cells assessed as cell viability preincubated for 3 hrs prior to MNNG addition and measured for 15 mins followed by fresh media replacement for 24 hrs by Hoechst 33342 and propidium iodide staining based flow cytometry analysis; format: functional; conditions: time 1635.0 min
Outline: (§2)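 HeLa cells in DMEM/10% FBS, 5×10^5 per well, were pretreated 3 h with 100 μM inhibitor, then given 50 μM MNNG for 15 min. Medium was replaced and cells were cultured 24 h. Trypsinized cells were stained with 7 μM Hoechst 33342 and 2 μM PI and analysed by flow cytometry. Hoechst-only cells were counted as live, Hoechst+PI cells as dead.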

HeLa [4] = test: as §1, with “analysis (reference value: 20 %)” for “analysis”; format: functional; conditions: time 1635 min; 27.25 h; outline: as §2
HeLa [5] = test: Protection against MNNG-induced parthanatos in human HeLa cells assessed as restoration of original phenotype at 3.7 to 100 uM; format: functional, cell-based; conditions: dose 3.7-100 µM, TDE = time-dependent effect
HeLa [6] = test: Protection against MNNG-induced parthanatos in human HeLa cells assessed as restoration of original phenotype after 0.5 to 3 hrs; format: functional, cell-based; conditions: time 0.5-3 hrs
HeLa [7] = test: Inhibition of MNNG-induced DNA damage in human HeLa cells preincubated for 2 hrs followed by MNNG addition and measured after 2 hrs by comet assay; format: functional, cell-based; conditions: time 4.0 hrs
Outline: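 Alkaline comet assay. HeLa cells were given 50 μM inhibitor or none for 2 h, then 10 μM MNNG for 2 h. Cells were embedded in 1% low-melt agarose and lysed overnight at 4 °C in alkaline lysis solution (pH > 13). Electrophoresis ran at pH > 12, 0.6 V/cm, 25 min. Slides were stained with 2.5 μg/mL PI, imaged by fluorescence microscopy and quantified by image analysis.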

HeLa [8] = test: Induction of DNA damage in human HeLa cells by comet assay; format: toxicity, cell-based
HeLa [9] = test: Inhibition of MNNG-induced DNA damage in human HeLa cells preincubated for 2 hrs followed by MNNG addition by gel electrophoresis assay; format: functional, cell-based; conditions: dose 50.0 µM, TDE = time-dependent effect
HeLa [10] = test: Inhibition of MNNG-induced DNA damage in human HeLa cells preincubated for 2 hrs followed by MNNG addition and measured after 2 hrs by gel electrophoresis assay; format: functional, cell-based; conditions: dose 1.2-100 µM, time 4.0 hrs
HeLa [11] = test: Inhibition of MIF nuclear translocation in human HeLa cells at 100 uM preincubated for 3 hrs followed by MNNG stimulation for 15 mins by immunofluorescence staining based confocal microscopic analysis; format: functional, cell-based; conditions: time 195.0 min
Outline: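 HeLa cells on coverslips got ±100 μM inhibitor for 3 h, then MNNG (50 μM, 15 min), and were incubated overnight. They were methanol-fixed and blocked with 2% BSA. MIF was stained with a rabbit polyclonal and Alexa488 secondary, AIF with a mouse monoclonal and Alexa647 secondary, and nuclei with NucBlue. Nuclear localization was imaged by confocal microscopy.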

| Activity [1] | inhibition [2] | Compound | Activity (HeLa [3]) | Activity (HeLa [4]) | Activity (HeLa [5]) | Activity (HeLa [6]) | inhibition (HeLa [7]) | Activity (HeLa [8]) | inhibition (HeLa [9]) | inhibition (HeLa [10]) | inhibition (HeLa [11]) |
| --- | --- | --- | --- | --- | --- | --- | --- | --- | --- | --- | --- |
| 68% |  | O=C(NCCc1ccccc1)c1cn(-c2cccc3ncccc23)nn1 |  |  |  |  |  |  |  |  |  |
| 44% |  | N#Cc1ccc(-n2cc(C(=O)Nc3ccc(Br)cc3)nn2)cc1 |  |  |  |  |  |  |  |  |  |
|  | Active | O=C(Nc1ccccc1)c1ccc(-n2cc(C(=O)NCc3cccs3)nn2)cc1 | Dose-Dependent Effect | 50% | Tde | Dose-Dependent Effect | Active | Non-Toxic | Tde | Dose-Dependent Effect | Active |
